Laboratory results from paper PMC5306247 (European Journal of Drug Metabolism and Pharmacokinetics, 2016).
Values joined by “and” are separate entries in the source; they are usually repeats but may differ in a detail not shown here. Equal entries are not always repeated. Values belong to the compound of their own block, whether it stands above or below them.

Assays:
CYP3A4 = settings: cited from earlier work
[1] = Clinical pharmacokinetics of CLP and its metabolites in plasma; format: in vivo, patients (human)
Outline: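 Caucasian patients scheduled for PCI or coronarography got 75 mg daily for 7 days, fasting. On day 7, plasma was sampled at 0.5, 1, 2, 3, 4, 6, 12 and 24 h (44 patients) or at 0.5 and 2 h only (38). Plasma was spiked with piroxicam, acetonitrile-precipitated, filtered, dried and reconstituted for HPLC–MS/MS. Quantifiable ranges were parent 0.25–5, derivatized thiol metabolites 0.25–50 and main metabolite 50–10,000 ng/mL. Tmax was taken directly from measured concentrations.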

[2] = tested on: ADP-induced platelet aggregation; settings: 75 mg CLP daily
[3] = in vivo; cited from earlier work
[4] = cited from earlier work
platelet aggregation = settings: cited from earlier work

Structure (SMILES): COC(=O)[C@H](c1ccccc1Cl)N1CCC2SC(=O)C=C2C1 (stereo partly drawn) [2-oxo-CLP]
- share of 2-oxo-CLP transformed into the thiol entities by CYP3A4 (CYP3A4): ~40% and 39.8%

- Tmax ([1]; human, plasma, oral, 75 mg): 1 h
Structure (SMILES): COC(=O)[C@H](c1ccccc1Cl)N1CCc2sccc2C1 [CLP, Clopidogrel]
- median AUCagr for wt/wt genotype versus heterozygotes ([2]; samples 2–3 h after administration, p = 0.484): lower
- classification of patients by response to CLP ([2]; threshold for CLP resistance AUCagr above 486 AU*min): Almost all studied patients were classified as responders
- share of absorbed drug undergoing bioactivation pathway to thiol metabolite [3]: Approximately 15%
- patients treated with CLP who respond poorly to the drug [4]: 5–50%

- time after CLP administration up to which concentrations were quantifiable ([1]; patients, 75 mg CLP daily, day 7, plasma): up to 24 h
Structure (SMILES): O=C(O)[C@H](c1ccccc1Cl)N1CCc2sccc2C1 [CLPM]

Structure (SMILES): COC(=O)[C@H](c1ccccc1Cl)N1CCC(S)/C(=C\C(=O)O)C1 (stereo partly drawn) [H3]
- antiaggregation properties (platelet aggregation): only H4 exhibits antiaggregation properties

Structure (SMILES): COC(=O)C(c1ccccc1Cl)N1CCC(S)C(=CC(=O)O)C1 (stereo not drawn) [H4]
- antiaggregation properties (platelet aggregation): exhibits antiaggregation properties
